Where a SMILES comes first, the peptide text is derived from it. Side-chain parts run from the residue outwards. [ ]: non-standard residue; d: D form. The star is where a group is joined. X1 = NC(=O)[C@H](CCCCNC(=O)c1ccc2c(c1)C(=O)OC21c2ccc3cc(O)ccc3c2Oc2c1ccc1cc(O)ccc21)N*; 2Nal = N[C@@H](Cc1ccc2ccccc2c1)C(=O)O; AEEA = NCCOCCOCC(=O)O

The data set can be described thus: Drug uptake in human HeLa cells assessed as cytosolic entry efficiency measured as fluorescence at 5 uM incubated for 2 hrs by flow cytometry relative to CPP9 (100%). The data set is classed as ADME, cell-based. The gist of the method: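 HeLa cells seeded 24 h earlier, given 5 μM naphthofluorescein-labelled peptide in DMEM with 1% or 10% FBS, 37 °C, 2 h. Cells DPBS-washed, trypsinized, flow cytometry with 633-nm excitation, APC channel, 10,000 live-cell events gated. Signal read as cytosolic entry because NF is non-fluorescent in acidic compartments; mean ± SD of three independent experiments, relative to CPP9 (100%).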
(Flow cytometry measures light scatter and fluorescence of single cells or particles in a stream.)
With `C[C@@H]1NC(=O)[C@H](CC(=O)O)NC(=O)[C@H](CCC(=O)NCCOCCOCC(=O)N[C@@H](CCCCNC(=O)c2ccc3c(c2)C(=O)OC32c3ccc4cc(O)ccc4c3Oc3c2ccc2cc(O)ccc32)C(N)=O)NC(=O)[C@H](CC(=O)O)NC(=O)[C@H](C)NC(=O)[C@H](CC(=O)O)NC(=O)[C@H](Cc2ccccc2)NC(=O)[C@H](CCCNC(=N)N)NC(=O)[C@H](CCCNC(=N)N)NC(=O)[C@@H]2CCCN2C(=O)[C@H]2CCCN2C(=O)[C@@H](CCCNC(=N)N)NC(=O)[C@H](Cc2ccc3ccccc3c2)NC(=O)[C@H](Cc2ccccc2)NC1=O`, the RFU is reported as 14%.

As for `C[C@@H]1NC(=O)[C@H](C)NC(=O)[C@H](CCCNC(=N)N)NC(=O)[C@H](CCCNC(=N)N)NC(=O)[C@H](CCCNC(=N)N)NC(=O)[C@@H]2CCCN2C(=O)[C@H]2CCCN2C(=O)[C@H](Cc2ccccc2)NC(=O)[C@H](Cc2ccc3ccccc3c2)NC(=O)[C@H](Cc2ccccc2)NC(=O)[C@H](C)NC(=O)[C@H](C)NC(=O)[C@H](CCC(=O)NCCOCCOCC(=O)N[C@@H](CCCCNC(=O)c2ccc3c(c2)C(=O)OC32c3ccc4cc(O)ccc4c3Oc3c2ccc2cc(O)ccc32)C(N)=O)NC(=O)[C@H](C)NC1=O`, the RFU came out at 8.3%.

With `C[C@@H]1NC(=O)[C@H](C)NC(=O)[C@H](Cc2ccccc2)NC(=O)[C@H](CCCNC(=N)N)NC(=O)[C@H](CCCNC(=N)N)NC(=O)[C@@H]2CCCN2C(=O)[C@H]2CCCN2C(=O)[C@H](CCCNC(=N)N)NC(=O)[C@H](Cc2ccc3ccccc3c2)NC(=O)[C@H](Cc2ccccc2)NC(=O)[C@H](C)NC(=O)[C@H](C)NC(=O)[C@H](CCC(=O)NCCOCCOCC(=O)N[C@@H](CCCCNC(=O)c2ccc3c(c2)C(=O)OC32c3ccc4cc(O)ccc4c3Oc3c2ccc2cc(O)ccc32)C(N)=O)NC(=O)[C@H](C)NC1=O`, the RFU came out at 22%.

As for `C[C@@H]1NC(=O)[C@H](C)NC(=O)[C@H](Cc2ccccc2)NC(=O)[C@H](CCCNC(=N)N)NC(=O)[C@H](CCCNC(=N)N)NC(=O)[C@@H]2CCCN2C(=O)[C@H]2CCCN2C(=O)[C@H](CCCNC(=N)N)NC(=O)[C@@H](Cc2ccc3ccccc3c2)NC(=O)[C@H](Cc2ccccc2)NC(=O)[C@H](C)NC(=O)[C@H](C)NC(=O)[C@H](CCC(=O)NCCOCCOCC(=O)N[C@@H](CCCCNC(=O)c2ccc3c(c2)C(=O)OC32c3ccc4cc(O)ccc4c3Oc3c2ccc2cc(O)ccc32)C(N)=O)NC(=O)[C@H](C)NC1=O`, the RFU is 51%.

`C[C@@H]1NC(=O)[C@H](C)NC(=O)[C@H](Cc2ccccc2)NC(=O)[C@H](CCCNC(=N)N)NC(=O)[C@H](CCCNC(=N)N)NC(=O)[C@@H]2CCCN2C(=O)[C@H]2CCCN2C(=O)[C@@H](CCCNC(=N)N)NC(=O)[C@H](Cc2ccc3ccccc3c2)NC(=O)[C@H](Cc2ccccc2)NC(=O)[C@H](C)NC(=O)[C@H](C)NC(=O)[C@H](CCC(=O)NCCOCCOCC(=O)N[C@@H](CCCCNC(=O)c2ccc3c(c2)C(=O)OC32c3ccc4cc(O)ccc4c3Oc3c2ccc2cc(O)ccc32)C(N)=O)NC(=O)[C@H](C)NC1=O`: the RFU is 33%.

With `C[C@@H]1NC(=O)[C@H](C)NC(=O)[C@H](CCCNC(=N)N)NC(=O)[C@H](CCCNC(=N)N)NC(=O)[C@H](CCCNC(=N)N)NC(=O)[C@@H]2CCCN2C(=O)[C@H]2CCCN2C(=O)[C@H](CCCNC(=N)N)NC(=O)[C@H](Cc2ccc3ccccc3c2)NC(=O)[C@H](Cc2ccccc2)NC(=O)[C@H](C)NC(=O)[C@H](C)NC(=O)[C@H](CCC(=O)NCCOCCOCC(=O)N[C@@H](CCCCNC(=O)c2ccc3c(c2)C(=O)OC32c3ccc4cc(O)ccc4c3Oc3c2ccc2cc(O)ccc32)C(N)=O)NC(=O)[C@H](C)NC1=O`, the RFU came out at 21%.

Turning to `C[C@@H]1NC(=O)[C@H](CO)NC(=O)[C@H](C)NC(=O)[C@H](CO)NC(=O)[C@H](Cc2ccccc2)NC(=O)[C@H](CCCNC(=N)N)NC(=O)[C@H](CCCNC(=N)N)NC(=O)[C@@H]2CCCN2C(=O)[C@H]2CCCN2C(=O)[C@@H](CCCNC(=N)N)NC(=O)[C@H](Cc2ccc3ccccc3c2)NC(=O)[C@H](Cc2ccccc2)NC(=O)[C@H](CO)NC(=O)[C@H](C)NC(=O)[C@H](CO)NC(=O)[C@H](CCC(=O)NCCOCCOCC(=O)N[C@@H](CCCCNC(=O)c2ccc3c(c2)C(=O)OC32c3ccc4cc(O)ccc4c3Oc3c2ccc2cc(O)ccc32)C(N)=O)NC1=O`, the RFU is given as 84%.

In the case of `C[C@@H]1NC(=O)[C@H](Cc2ccccc2)NC(=O)[C@H](CCCNC(=N)N)NC(=O)[C@H](CCCNC(=N)N)NC(=O)[C@@H]2CCCN2C(=O)[C@H]2CCCN2C(=O)[C@@H](CCCNC(=N)N)NC(=O)[C@H](Cc2ccc3ccccc3c2)NC(=O)[C@H](Cc2ccccc2)NC(=O)[C@H](CCC(=O)NCCOCCOCC(=O)N[C@@H](CCCCNC(=O)c2ccc3c(c2)C(=O)OC32c3ccc4cc(O)ccc4c3Oc3c2ccc2cc(O)ccc32)C(N)=O)NC1=O`, the RFU is recorded as 8%.

Turning to `C[C@@H]1NC(=O)[C@H](Cc2ccc3ccccc3c2)NC(=O)[C@H](Cc2ccccc2)NC(=O)[C@H](C)NC(=O)[C@H](CCC(=O)NCCOCCOCC(=O)N[C@@H](CCCCNC(=O)c2ccc3c(c2)C(=O)OC32c3ccc4cc(O)ccc4c3Oc3c2ccc2cc(O)ccc32)C(N)=O)NC(=O)[C@H](Cc2ccccc2)NC(=O)[C@H](CCCNC(=N)N)NC(=O)[C@H](CCCNC(=N)N)NC(=O)[C@@H]2CCCN2C(=O)[C@H](C)NC1=O` (cyclo([2Nal]AAPRRFE([AEEA-X1])AF)), the RFU came to 46%.

With `C[C@@H]1NC(=O)[C@H](C)NC(=O)[C@H](Cc2ccccc2)NC(=O)[C@H](CCCNC(=N)N)NC(=O)[C@@H](CCCNC(=N)N)NC(=O)[C@@H]2CCCN2C(=O)[C@H]2CCCN2C(=O)[C@H](CCCNC(=N)N)NC(=O)[C@H](Cc2ccc3ccccc3c2)NC(=O)[C@H](Cc2ccccc2)NC(=O)[C@H](C)NC(=O)[C@H](C)NC(=O)[C@H](CCC(=O)NCCOCCOCC(=O)N[C@@H](CCCCNC(=O)c2ccc3c(c2)C(=O)OC32c3ccc4cc(O)ccc4c3Oc3c2ccc2cc(O)ccc32)C(N)=O)NC(=O)[C@H](C)NC1=O`, the RFU turned out to be 32%.

With `N=C(N)NCCC[C@@H]1NC(=O)[C@H](Cc2ccc3ccccc3c2)NC(=O)[C@@H](Cc2ccccc2)NC(=O)[C@H](CCC(=O)NCCOCCOCC(=O)N[C@@H](CCCCNC(=O)c2ccc3c(c2)C(=O)OC32c3ccc4cc(O)ccc4c3Oc3c2ccc2cc(O)ccc32)C(N)=O)NC(=O)[C@@H](CCCNC(=N)N)NC(=O)[C@H](CCCNC(=N)N)NC(=O)[C@@H](CCCNC(=N)N)NC1=O`, the RFU was 100%.

`C[C@@H]1NC(=O)[C@H](C)NC(=O)[C@H](Cc2ccccc2)NC(=O)[C@@H](CCCNC(=N)N)NC(=O)[C@H](CCCNC(=N)N)NC(=O)[C@@H]2CCCN2C(=O)[C@H]2CCCN2C(=O)[C@H](CCCNC(=N)N)NC(=O)[C@H](Cc2ccc3ccccc3c2)NC(=O)[C@H](Cc2ccccc2)NC(=O)[C@H](C)NC(=O)[C@H](C)NC(=O)[C@H](CCC(=O)NCCOCCOCC(=O)N[C@@H](CCCCNC(=O)c2ccc3c(c2)C(=O)OC32c3ccc4cc(O)ccc4c3Oc3c2ccc2cc(O)ccc32)C(N)=O)NC(=O)[C@H](C)NC1=O`: the RFU came out at 37%.

Take `C[C@@H]1NC(=O)[C@H](C)NC(=O)[C@H](Cc2ccccc2)NC(=O)[C@H](CCCNC(=N)N)NC(=O)[C@H](CCCNC(=N)N)NC(=O)[C@H](C)NC(=O)[C@H](C)NC(=O)[C@@H](CCCNC(=N)N)NC(=O)[C@H](Cc2ccc3ccccc3c2)NC(=O)[C@H](Cc2ccccc2)NC(=O)[C@H](C)NC(=O)[C@H](C)NC(=O)[C@H](CCC(=O)NCCOCCOCC(=O)N[C@@H](CCCCNC(=O)c2ccc3c(c2)C(=O)OC32c3ccc4cc(O)ccc4c3Oc3c2ccc2cc(O)ccc32)C(N)=O)NC(=O)[C@H](C)NC1=O`: the RFU came to 4.1%.

For the molecule `C[C@@H]1NC(=O)[C@H](CCCNC(=N)N)NC(=O)[C@H](CCC(=O)NCCOCCOCC(=O)N[C@@H](CCCCNC(=O)c2ccc3c(c2)C(=O)OC32c3ccc4cc(O)ccc4c3Oc3c2ccc2cc(O)ccc32)C(N)=O)NC(=O)[C@H](CCCNC(=N)N)NC(=O)[C@H](C)NC(=O)[C@H](CCCNC(=N)N)NC(=O)[C@H](Cc2ccccc2)NC(=O)[C@H](CCCNC(=N)N)NC(=O)[C@H](CCCNC(=N)N)NC(=O)[C@@H]2CCCN2C(=O)[C@H]2CCCN2C(=O)[C@@H](CCCNC(=N)N)NC(=O)[C@H](Cc2ccc3ccccc3c2)NC(=O)[C@H](Cc2ccccc2)NC1=O`, the RFU came to 34%.

With `C[C@@H]1NC(=O)[C@H](C)NC(=O)[C@H](Cc2ccc3ccccc3c2)NC(=O)[C@H](CCCNC(=N)N)NC(=O)[C@H](CCCNC(=N)N)NC(=O)[C@@H]2CCCN2C(=O)[C@H]2CCCN2C(=O)[C@H](CCCNC(=N)N)NC(=O)[C@H](CCCNC(=N)N)NC(=O)[C@H](Cc2ccccc2)NC(=O)[C@H](C)NC(=O)[C@H](C)NC(=O)[C@H](CCC(=O)NCCOCCOCC(=O)N[C@@H](CCCCNC(=O)c2ccc3c(c2)C(=O)OC32c3ccc4cc(O)ccc4c3Oc3c2ccc2cc(O)ccc32)C(N)=O)NC(=O)[C@H](C)NC1=O`, the RFU is reported as 5.7%.

Take `C[C@@H]1NC(=O)[C@H](CCC(=O)NCCOCCOCC(=O)N[C@@H](CCCCNC(=O)c2ccc3c(c2)C(=O)OC32c3ccc4cc(O)ccc4c3Oc3c2ccc2cc(O)ccc32)C(N)=O)NC(=O)[C@H](Cc2ccccc2)NC(=O)[C@H](CCCNC(=N)N)NC(=O)[C@H](CCCNC(=N)N)NC(=O)[C@@H]2CCCN2C(=O)[C@H]2CCCN2C(=O)[C@@H](CCCNC(=N)N)NC(=O)[C@H](Cc2ccc3ccccc3c2)NC(=O)[C@H](Cc2ccccc2)NC1=O`: the RFU was 94%.

(Values after ChEMBL document CHEMBL4665872, “Rational design of cell-permeable cyclic peptides containing a d-Pro-l-Pro motif” (Bioorg Med Chem, 2020).)
